Source: ChEMBL document CHEMBL1145389, “Total synthesis and biological evaluation of C16 analogs of (-)-dictyostatin” (2007)

Experiments:
1A9/ptx-22 = assay: Growth inhibition of beta tubulin A364T mutant expressing human 1A9/Ptx22 cells after 72 hrs; type: functional; details: 1A9/ptx-22, 72 h
Outline: (§1)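 GI50 determined after 72 h continuous exposure to test agent in ovarian carcinoma 1A9 cells and in paclitaxel-resistant 1A9 clones carrying mutant β-tubulin (Ptx10, βPhe270→Val; Ptx22, βAla364→Thr).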

1A9 = assay: Growth inhibition of human 1A9 cells after 72 hrs; type: functional; details: 1A9, 72 h; outline: as §1
Bos taurus [1] = species on record: Bos taurus; assay: Displacement of [3H]paclitaxel from bovine brain tubulin at 4 uM
Outline: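 Competition at 37 °C: 4 µM test agent against 2 µM [³H]paclitaxel for binding to microtubules assembled from 2 µM bovine brain tubulin with 20 µM dideoxyGTP; reported as percent competition.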

1A9/ptx-10 = assay: Growth inhibition of beta tubulin Phe270Val mutant expressing human 1A9/Ptx10 cells after 72 hrs; type: functional; details: 1A9/ptx-10, 72 h; outline: as §1
HeLa = assay: Increase in cellular tubulin polymer mass in HeLa cells assessed as minimum detectable effective concentration after 21 hrs; type: functional, Homo sapiens
Outline: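 HeLa cells exposed continuously for 21 h; lowest concentration producing a detectable rise in cellular tubulin polymer mass recorded as MDEC.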

Bos taurus [2] = species on record: Bos taurus; assay: Induction of bovine brain tubulin polymerization at 10 uM relative to paclitaxel

Structure (SMILES) | GI50 (1A9/ptx-22) [nM] | GI50 (1A9) [nM] | Activity (Bos taurus [1]) [%] | GI50 (1A9/ptx-10) [nM] | Activity (HeLa) [nM] | % tubulin polymerization (Bos taurus [2]) [%]
C=C/C=C\[C@H](C)[C@H](O)[C@H](C)[C@@H]1CC/C=C\[C@H](C)[C@@H](O)[C@@H](C)/C=C\[C@H](O)C[C@H](O)[C@H](C)/C=C\C=C\C(=O)O1 | > 50000 | > 50000 | 7 | 32700 | > 5000 | 6
C=C/C=C\[C@H](C)[C@@H]1OC(=O)/C=C\C=C\[C@@H](C)[C@@H](O)C[C@H](O)/C=C\[C@H](C)[C@H](O)[C@@H](C)C[C@@H](C)CC[C@@H](O)[C@@H]1C [DICTYOSTATIN] | 1.3 | 0.69 | 75 | 3.2 | 5.4 | 
C=C/C=C\[C@H](C)[C@@H]1OC(=O)/C=C\C=C\[C@@H](C)[C@@H](O)C[C@H](O)/C=C\[C@H](C)[C@H](O)[C@@H](C)CCCC[C@@H](O)[C@@H]1C | 5.6 | 0.41 | 48 | 470 | 25 | 91
C=C/C=C\[C@H](C)[C@H](O)[C@@H](C)[C@H]1CC[C@@H](C)C[C@H](C)[C@@H](O)[C@@H](C)/C=C\[C@@H](O)C[C@H](O)[C@H](C)/C=C/C=C\C(=O)O1 | 53800 | 7800 | 4 | 44200 | > 5000 | 3
C=C/C=C\[C@H](C)[C@@H]1OC(=O)/C=C/C=C/[C@@H](C)[C@@H](O)C[C@H](O)/C=C\[C@H](C)[C@H](O)[C@@H](C)/C=C\CC[C@@H](O)[C@@H]1C | 847 | 210 | 5 | 23700 | 647 | 10
C=C/C=C\[C@H](C)[C@@H]1OC(=O)/C=C\C=C\[C@@H](C)[C@@H](O)C[C@@H](O)/C=C\[C@H](C)[C@H](O)[C@@H](C)/C=C\CC[C@@H](O)[C@@H]1C | 4600 | 4260 | 11 | 19300 | > 5000 | 1
C=C/C=C\[C@H](C)[C@H](OC(N)=O)[C@@H](C)[C@H](O)[C@@H](C)C/C(C)=C\[C@H](C)[C@@H](O)[C@@H](C)/C=C\[C@@H](O)C[C@@H]1OC(=O)[C@H](C)[C@@H](O)[C@H]1C [DISERMOLIDE] | 7 | 1.7 | 76 | 6.2 | 65 | 148
C=C/C=C\[C@H](C)[C@H](OC(N)=O)[C@@H](C)[C@H](O)[C@@H](C)C/C=C\[C@H](C)[C@@H](O)[C@@H](C)/C=C\[C@@H](O)C[C@@H]1OC(=O)[C@H](C)[C@@H](O)[C@H]1C | 30 | 3.7 | 75 | 33 | 29 | 
C=C/C=C\[C@H](C)[C@@H]1OC(=O)/C=C\C=C\[C@@H](C)[C@@H](O)C[C@H](O)/C=C\[C@H](C)[C@H](O)[C@@H](C)/C=C\CC[C@@H](O)[C@@H]1C | 62 | 8.3 | 38 | 942 | 11 | 107
C=C/C=C\[C@H](C)[C@@H]1OC(=O)/C=C\C=C\[C@@H](C)[C@@H](O)C[C@H](O)/C=C\[C@H](C)[C@H](O)[C@@H](C)C[C@H](C)CC[C@@H](O)[C@@H]1C | 543 | 61 | 11 | 862 | 1280 | 9
CC(=O)O[C@H]1C(=O)[C@@]2(C)[C@H]([C@H](OC(=O)c3ccccc3)[C@]3(O)C[C@H](OC(=O)[C@H](O)[C@@H](NC(=O)c4ccccc4)c4ccccc4)C(C)=C1C3(C)C)[C@]1(OC(C)=O)CO[C@@H]1C[C@@H]2O [PACLITAXEL] | 51 | 0.71 |  | 64 | 5.2 | 100
